What was measured:
SERT [1] = assay: MicroPET baseline regional brain uptake in anesthetized cynomolgus monkeys; assay type: in vivo, cynomolgus monkey
SERT [2] = assay: HRRT PET baseline study in awake rhesus monkey; assay type: in vivo
[3] = Protein-bound tracer in plasma; assay type: in vivo, cynomolgus monkey; details: range over the time points of the study
In short: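 Arterial plasma was sampled after injection of the fluorine-18 labelled test compound during a baseline microPET study in a cynomolgus monkey. Samples spanned 1 to 180 min post-injection. The percentage of tracer bound to plasma protein was determined at each time point. The same samples underwent radio-HPLC metabolite analysis.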

Row | SMILES | time of peak uptake, caudate (SERT [1]; anesthetized) | time of peak uptake, cerebellum (SERT [1]; anesthetized) | time of peak uptake, medulla (SERT [1]; anesthetized) | time of peak uptake, midbrain (SERT [1]; anesthetized) | time of peak uptake, pons (SERT [1]; anesthetized) | time of peak uptake, putamen (SERT [1]; anesthetized) | time of peak uptake, thalamus (SERT [1]; anesthetized) | time at which uptake ratios stabilize (SERT [1]; anesthetized cynomolgus monkey) | time at which washout from the SERT-rich brain regions begins (SERT [1]; anesthetized cynomolgus monkey) | time at which washout from the cerebellum begins (SERT [1]; anesthetized cynomolgus monkey) | time of peak uptake, caudate (SERT [2]; awake rhesus) | time of peak uptake, cerebellum (SERT [2]; awake rhesus) | time of peak uptake, medulla (SERT [2]; awake rhesus) | time of peak uptake, midbrain (SERT [2]; awake rhesus) | time of peak uptake, pons (SERT [2]; awake rhesus) | time of peak uptake, putamen (SERT [2]; awake rhesus) | time of peak uptake, thalamus (SERT [2]; awake rhesus) | time of peak uptake in thalamus, putamen, midbrain, and caudate (SERT [2]; awake rhesus monkey) | percentage of protein-bound tracer in plasma [3] | time of peak uptake in the SERT-rich brain regions (SERT [1]; anesthetized cynomolgus monkey)
1 | O=C(OCC[18F])C1C2CCC(CC1c1cccc(/C=C\I)c1)N2 (stereo not drawn) [[^18F]1, 2β-Carbo(2-[^18F]fluoroethoxy)-3β-(3′-((Z)-2-iodoethenyl)phenyl)nortropane] | 55 min | ~ 27 min | 35 min | 45 min | 45 min | 45 min | 45 min | ~ 175 minutes | ~ 65 minutes | ~ 27 minutes | 45 min | 45 min | 35 min | 45 min | 85 min | 45 min | 45 min | ~ 45 min | 5.6 - 8.5% | 
2 | O=C(OCC[18F])C1C2CCC(CC1c1cccc(/C=C\Br)c1)N2 (stereo not drawn) [[^18F]2, 2β-Carbo(2-[^18F]fluoroethoxy)-3β-(3′-((Z)-2-bromoethenyl)phenyl)nortropane] |  | ~ 30 min |  |  |  |  |  |  |  |  |  |  |  |  |  |  |  |  |  | 55 to 65 min
3 | O=C(OCCC[18F])C1C2CCC(CC1c1cccc(/C=C\Br)c1)N2 (stereo not drawn) [[^18F]4, 2β-Carbo(3-[^18F]fluoropropoxy)-3β-(3′-((Z)-2-bromoethenyl)phenyl)nortropane] |  |  |  |  |  |  |  |  |  |  |  |  |  |  |  |  |  |  |  | 35 to 45 min
